pPAFAH FP inh: pPAFAH enzyme inhibitors, primary screen, biochemical, fluorescence polarization, human | Platelet-activating factor acetylhydrolase (Homo sapiens), Q13093 | inhibition, % at 3.39 µM | recombinant pPAFAH, FP-rhodamine probe fluorescence polarization | 330,000 compounds, 1.5% hits;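 active means inhibition above the mean inhibition across the screen plus 3 SD, cut at about 25% in these data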;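 further: inhibitors block binding of the rhodamine activity-based probe so polarization drops; 0% = enzyme with DMSO and 100% = wells lacking pPAFAH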
PAFAH1B3 FP inh: PAFAH1B3 enzyme inhibitors, primary screen, biochemical, fluorescence polarization, human; 340,000 compounds, 0.28% hits; inhibition, % at 3.39 µM; recombinant PAFAH1B3, FP-rhodamine probe; Platelet-activating factor acetylhydrolase IB subunit alpha1 (Homo sapiens), Q15102;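 active means inhibition above the screen-wide average of all tested compounds plus 3 SD, cut at about 25% in these data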;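 further: 0% = enzyme with DMSO only and 100% = wells lacking PAFAH1B3 protein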
Target sequence (Q15102 whole entry, looked up): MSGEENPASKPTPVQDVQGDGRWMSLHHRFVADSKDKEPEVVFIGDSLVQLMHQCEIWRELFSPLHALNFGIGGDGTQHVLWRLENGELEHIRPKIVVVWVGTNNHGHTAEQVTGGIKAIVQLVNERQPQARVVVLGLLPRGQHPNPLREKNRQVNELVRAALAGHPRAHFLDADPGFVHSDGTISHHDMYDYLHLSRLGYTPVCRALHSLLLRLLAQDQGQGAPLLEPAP
PAFAH2 inh: PAFAH2 enzyme inhibitors, primary screen, biochemical, fluorescence polarization, human; 340,000 compounds, 0.99% hits; Platelet-activating factor acetylhydrolase 2, cytoplasmic (Homo sapiens), Q99487; AID 492956, 2010; inhibition, % at 3.39 µM; recombinant PAFAH2, FP-rhodamine activity probe;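 active means inhibition above the mean over all tested compounds plus 3 SD, cut at about 30% in these data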;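 further: inhibitors block probe labeling of enzyme so polarization drops; 0% = enzyme with DMSO and 100% = wells lacking PAFAH2 protein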
UCH37 DUB inh: inhibitors of human UCH37 deubiquitinase, primary screen, biochemical, Ub-AMC cleavage, fluorescence | AID 588478, 2011 | purified proteasome/UCH37 | Ubiquitin carboxyl-terminal hydrolase isozyme L5 (Homo sapiens), Q9Y5K5 | inhibition, % (test concentration not listed) | 330,000 compounds, 0.33% hits;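 active means mean inhibition over replicate wells above about 20%, limit read from the data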;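 further: 0% = compound-free wells with enzyme and 100% = wells lacking proteasome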
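Test system – human UCH37 enzyme supplied as purified proteasome complex · Incubation – 30 min preincubation with enzyme, 25 min cleavage at room temperature · Detection – AMC fluorescence from Ub-AMC cleavage, excitation 355 nm, emission 460 nm · Benchmarks – no-proteasome wells (full inhibition) and compound-free wells (no inhibition)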
NR3A LBD binder: binders of NR3A ligand-binding domain, primary screen, biophysical, differential scanning fluorimetry, uHTS; Tm shift relative to glycine control, % at 25 µM; NR3A LBD differential scanning fluorimetry, Tm shift; 0% = protein alone, 100% = glycine-bound protein; 340,000 compounds, 2.5% hits; Glutamate receptor ionotropic, NMDA 3A (GRIN3A) ligand-binding domain;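 active means melting temperature shift of at least 10% of the positive control shift, at one fixed dose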
PAFAH1B2 FP inh: PAFAH1B2 enzyme inhibitors, primary screen, biochemical, fluorescence polarization, human | Platelet-activating factor acetylhydrolase IB subunit alpha2 (Homo sapiens), P68402 | inhibition, % at 3.39 µM | recombinant PAFAH1B2, FP-rhodamine activity probe | AID 492953, 2010 | 340,000 compounds, 1.2% hits;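 active means inhibition above the mean of all tested compounds plus 3 SD, cut at about 24% in these data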;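 further: 0% = enzyme with DMSO and 100% = wells lacking PAFAH1B2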
Target sequence (P68402 whole entry, looked up): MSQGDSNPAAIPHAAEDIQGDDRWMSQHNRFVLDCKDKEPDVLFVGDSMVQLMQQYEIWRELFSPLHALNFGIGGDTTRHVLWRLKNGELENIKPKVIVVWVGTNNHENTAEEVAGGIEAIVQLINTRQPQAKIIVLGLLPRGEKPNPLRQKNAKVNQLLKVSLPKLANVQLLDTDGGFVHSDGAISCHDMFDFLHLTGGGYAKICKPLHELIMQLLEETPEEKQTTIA
pPAFAH confirm: pPAFAH (PLA2G7) enzyme inhibitors, confirmation, biochemical, fluorescence polarization, human; inhibition, % at 3.39 µM; shares compounds with pPAFAH FP inh; recombinant pPAFAH, FP-Rh probe fluorescence polarization; 2,300 compounds, 72% hits;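 active means mean inhibition of the triplicate above the hit cutoff set for the earlier primary screen, cut at about 25% in these data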;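 further: 0% = enzyme with DMSO and 100% = wells lacking pPAFAH enzyme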
Numbers without * were called inactive; i = inactive; · = no result shown. The list is not random: actives were taken first. Their share in the collection is about 4.8%.

SMILES	pPAFAH FP inh	PAFAH1B3 FP inh	PAFAH2 inh	UCH37 DUB inh	NR3A LBD binder	PAFAH1B2 FP inh	pPAFAH confirm
COc1ccccc1N=Nc1ccc(O)c2ncccc12	44*	18	6	5	-16	6	25*
NC(=S)N/N=C1\CCOc2ccc(Cl)cc21	7	5	-2	·	1	4	·
Cc1ccc(C(NC(=O)C(C)C)c2cc([N+](=O)[O-])c3cccnc3c2O)cc1 (centres undefined)	54*	17	17	6	-7	5	74*
CCc1ccc(/C=C/C(=O)c2cc(Br)ccc(=O)c2O)cc1	70*	1	34*	2	-3	19	43*
CN(C(=O)c1cccnc1)c1nnc(-c2cccnc2)s1	42*	-4	0	-4	-1	2	3
CC(=O)N1CCc2c(sc(NC(=O)CS(=O)(=O)c3ccc(F)cc3)c2C#N)C1	43*	14	12	1	-1	6	7
O=C(Nc1ccc(N2CCN(Cc3ccccc3Cl)CC2)cc1)c1cccnc1	10	11	1	3	-18	-1	·
CCC(=Nc1ccc(N)cc1)C1=C(O)C(C(=O)OC)C(C)(C)CC1=O (centres undefined)	58*	12	9	5	6	-2	1
CCOC(=O)C1=C(C)NC(SCc2cc(=O)[nH][nH]2)=C(C#N)C1c1cccs1 (centres undefined)	47*	0	-2	1	-4	4	13
Cc1cc(O)c(-c2cc(C(=O)Nc3sc4c(c3C(=O)NCc3ccco3)CCC4)[nH]n2)cc1C	-1	-4	-25	-85	7	3	·
Cc1ccc(NN=C(C#N)C(=N)N2CCCCCC2)cc1	·	·	·	3	·	·	·
Cc1[nH]c2ccc(C(=O)OCC(=O)NC3(C#N)CCCCC3)cc2c1C	45*	7	86*	-2	-5	2	43*
O=C(COC(=O)c1ccc(S(=O)(=O)N2CCCC2)cc1)Nc1ccccc1	5	3	4	3	0	1	·
Cc1ccc(-n2c(Cc3ccccc3)n[nH]c2=S)c(C)c1	-5	3	-2	1	-2	7	·
CC(C)(O)C(=O)NN=Cc1ccc(OC/C=C/c2ccccc2)cc1	·	·	·	4	·	·	·
COCCN(C(=O)COC(=O)c1cc2c(s1)CCC2)c1c(N)n(Cc2ccccc2)c(=O)[nH]c1=O	56*	10	57*	·	-1	9	34*
CN(C)C(=O)NC(Nc1ccc(Cl)cc1Cl)C(Cl)(Cl)Cl (centres undefined)	42*	4	9	1	·	1	4
CSc1nnc(-c2cc3c(s2)-c2ccccc2CC3)o1	-2	-3	5	i	-20	7	·
O=C(NN=Cc1ccccc1)c1sccc1-n1cccc1	·	·	·	3	·	·	·
C[C@@H]1C(c2cccc(Cl)c2)=NN(c2ccccc2)[C@H]1C(=O)N1CCOC1=O	15	-1	2	-226	2	2	·
Nc1nc(SCc2ccccc2)n[nH]1	47*	-4	0	5	0	2	1
CCCCCCCCC(=O)NN=Cc1ccccn1	·	·	·	3	·	·	·
C=CCOc1ccc(C=NNC(=O)C(C)Sc2ccccn2)cc1OCC (centres undefined)	·	·	·	3	·	·	·
Br/C(C=NNc1nc(N2CCOCC2)nc(N2CCOCC2)n1)=C\c1ccccc1	·	·	·	10	·	·	·
C=CCOc1ccc(C(=O)c2ccccc2)c(OCC(=O)NC2(C#N)CCCC2)c1	35*	1	6	1	0	-3	20

Screens from PubChem BioAssay.
